Laboratory results taken from ChEMBL document CHEMBL1134616, “Novel 7-oxyiminomethyl derivatives of camptothecin with potent in vitro and in vivo antitumor activity” (J Med Chem, 2001).

Assays:
[1] = Log 10 cell kill induced by treatment in mice with lung carcinoma LX-1 at a oral dose of 3 mg/kg; type: functional, Mus musculus
How it was run: (§1)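 Nude athymic CD1 mice, 8–10 weeks, carrying s.c. human lung tumor fragments in both flanks. Given per os on a q4dx4 schedule at 10 mL/kg, starting when tumors were visible but not measurable. Volume = d²×D/2. Log10 cell kill = T−C/3.32 × tumor doubling time, where T and C are the days for treated and control tumors to reach a mean volume of 1000 mm³.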

[2] = Percentage inhibition of tumor volume mice with lung carcinoma LX-1 at a oral dose of 3 mg/kg; type: functional; settings: Mus musculus
How it was run: (§2)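 Nude athymic CD1 mice, 8–10 weeks old, with human lung tumor fragments implanted s.c. in both flanks. Oral dosing in 10 mL/kg, q4dx4, started when tumors were visible but not measurable. Tumor volume = d²×D/2 from caliper diameters. Percent inhibition of treated versus control volume taken 7–10 days after the last dose. Volumes compared by Student's t test, P<0.05.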

[3] = Percentage of body weight loss in CD1 mice with human Non-Small-Cell tumor at a oral dose of 4 mg/kg; type: functional, Mus musculus
How it was run: (§3)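 Nude athymic CD1 mice, 8–10 weeks old, bearing s.c. human lung tumor xenografts in both flanks. Given oral drug in 10 mL/kg on a q4dx4 schedule, beginning when tumors were visible but not measurable. Read-out is percent body weight loss after drug treatment.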

[4] = Complete response in mice with lung carcinoma LX-1 at a oral dose of 3 mg/kg; type: functional, Mus musculus
How it was run: (§4)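 Nude athymic CD1 mice, 8–10 weeks old, carrying serially passaged human lung tumor fragments implanted s.c. in both flanks. Oral dosing in 10 mL/kg on a q4dx4 schedule, begun once tumors were visible but not yet measurable. Complete response means no detectable tumor for at least 10 days after the end of treatment.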

[5] = Percentage of body weight loss in mice with lung carcinoma LX-1 at a oral dose of 3 mg/kg; type: functional, Mus musculus; how it was run: as §3
[6] = Percentage inhibition of tumor volume in treated versus control mice against human Non-Small-Cell tumor xenograft at a oral dose of 4 mg/kg; type: functional; settings: Mus musculus; how it was run: as §2
[7] = test system: NCI-H460; experiment: No. of dead mice/ total No. of mice with human Non-Small-Cell tumor at a oral dose of 3 mg/kg; type: ADME, organism-based; set-up: dose 3 mg/kg, route oral; settings: in vivo
How it was run: (§5)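 Human lung tumor s.c. xenografts (fragments, both flanks) in nude athymic CD1 mice aged 8–10 weeks. Oral q4dx4 dosing at 10 mL/kg, begun when tumors were visible but not measurable. Toxicity is recorded as the number of dead mice over the total number of treated mice.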

[8] = test system: NCI-H460; experiment: Percentage of body weight loss in CD1 mice with human Non-Small-Cell tumor at a oral dose of 2 mg/kg; type: functional; how it was run: as §3
[9] = test system: NCI-H460; experiment: Percentage of body weight loss in CD1 mice with human Non-Small-Cell tumor at a oral dose of 4 mg/kg
[10] = test system: NCI-H460; experiment: Complete response in CD1 mice with human Non-Small-Cell tumor at a oral dose of 1 mg/kg; type: functional; how it was run: as §4
[11] = Log 10 cell kill induced by treatment in CD1 mice with human Non-Small-Cell tumor at a oral dose of 2 mg/kg
[12] = Cytotoxicity against human non-small-cell lung carcinoma cell line H460 (NSCLC-H460); type: functional, cell-based
How it was run: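 Logarithmically growing cells were seeded in duplicate, exposed to drug for 1 h starting 24 h after seeding, and counted by Coulter counter 72 h after exposure. Drug was dissolved in DMSO before dilution. The IC50 is the concentration giving a 50% decrease in growth relative to untreated control.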

[13] = test system: NCI-H460; experiment: No. of dead mice/ total No. of mice with human Non-Small-Cell tumor at a oral dose of 2 mg/kg; type: ADME, organism-based; set-up: dose 2 mg/kg, route oral; settings: in vivo; how it was run: as §5
[14] = test system: NCI-H460; experiment: Log 10 cell kill induced by treatment in CD1 mice with human Non-Small-Cell tumor at a oral dose of 2 mg/kg; type: functional; how it was run: as §1
[15] = test system: NCI-H460; experiment: Percentage inhibition of tumor volume in treated versus control mice against human Non-Small-Cell tumor xenograft at a oral dose of 2 mg/kg; type: functional; settings: Mus musculus; how it was run: as §2
[16] = No. of dead mice/ total No. of mice in mice with lung carcinoma LX-1 at a oral dose of 3 mg/kg; type: ADME, organism-based; set-up: dose 3 mg/kg, route oral; settings: mouse, in vivo; how it was run: as §5
[17] = test system: NCI-H460; experiment: Log 10 cell kill induced by treatment in CD1 mice with human Non-Small-Cell tumor at a oral dose of 3 mg/kg; type: functional; how it was run: as §1
[18] = test system: NCI-H460; experiment: Log 10 cell kill induced by treatment iin CD1 mice with human Non-Small-Cell tumor at a oral dose of 1 mg/kg; type: functional; how it was run: as §1
[19] = test system: NCI-H460; experiment: Complete response in CD1 mice with human Non-Small-Cell tumor at a oral dose of 3 mg/kg; type: functional; how it was run: as §4
[20] = test system: NCI-H460; experiment: No. of dead mice/ total No. of mice in CD1 mice with human Non-Small-Cell tumor at a oral dose of 1 mg/kg; type: ADME, organism-based; set-up: dose 1 mg/kg, route oral; settings: in vivo; how it was run: as §5
[21] = test system: NCI-H460; experiment: Complete response in CD1 mice with human Non-Small-Cell tumor at a oral dose of 2 mg/kg; type: functional; how it was run: as §4
[22] = test system: NCI-H460; experiment: Percentage inhibition of tumor volume in treated versus control mice against human Non-Small-Cell tumor xenograft at a oral dose of 3 mg/kg; type: functional; settings: Mus musculus; how it was run: as §2
[23] = test system: NCI-H460; experiment: Percentage inhibition of tumor volume in treated versus control mice against human Non-Small-Cell tumor xenograft at a oral dose of 1 mg/kg; type: functional; settings: Mus musculus; how it was run: as §2
[24] = Complete response in CD1 mice with human Non-Small-Cell tumor at a oral dose of 4 mg/kg; type: functional, Mus musculus; how it was run: as §4
[25] = test system: NCI-H460; experiment: Percentage of body weight loss in CD1 mice with human Non-Small-Cell tumor at a oral dose of 1 mg/kg; type: functional; how it was run: as §3

Work on `CC[C@@]1(O)C(=O)OCc2c1cc1n(c2=O)Cc2c-1nc1ccccc1c2/C=N/OC(C)(C)C` [GIMATECAN] yielded an LCK [1] of 5.3, an inhibition in vivo at 3 mg/kg [2] of 100% and a BWL [3] of 5%. For the same compound, the CR [4] was 8, the BWL [5] was 11% and the inhibition in vivo at 4 mg/kg [6] was 99%. For the same compound, the Toxicity [7] was 2, the BWL [8] was 1% and the BWL [9] was 23%. For the same compound, the CR [10] was 0, the LCK [11] was 2.4 and the IC50 [12] was 0.015 µM. For the same compound, the Toxicity [13] was 0, the LCK [14] was 2.4 and the inhibition in vivo at 2 mg/kg [15] was 99%. The Toxicity [16] was 0, the LCK [17] was 2.5 and the LCK [18] was 1.4. For the same compound, the CR [19] was 8, the Toxicity [20] was 0 and the CR [21] was 5. The inhibition in vivo at 3 mg/kg [22] was 100%, the inhibition in vivo at 1 mg/kg [23] was 90% and the CR [24] was 4. The BWL [25] was 0%.
